# Experiments:
# [1] = biological target: Sodium-dependent noradrenaline transporter (Homo sapiens, UniProt P23975); test: Inhibition of [3H]norepinephrine reuptake at human NET expressed in MDCK cells by scintillation counting; assay type: cell-based
# [2] = biological target: Sodium-dependent dopamine transporter (Homo sapiens, UniProt Q01959); test: Inhibition of [3H]dopamine reuptake at human DAT expressed in CHOK1 cells by scintillation counting; assay type: cell-based, CHO-K1
# [3] = biological target: Voltage-gated inwardly rectifying potassium channel KCNH2 (Homo sapiens, UniProt Q12809); test: Inhibition of human ERG
# Cytochrome P450 3A4 = Cytochrome P450 3A4 (Homo sapiens, UniProt P08684); test: Inhibition of CYP3A4; assay type: ADME
# Outline: (§1)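 Microsomal stability and CYP inhibition were run by a contract laboratory under its standard protocols. Stability was measured in human and mouse liver microsomes and reported as t1/2 in min. Midazolam was the reference substrate for CYP3A4.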
# [4] = Half life in human liver microsome; assay type: ADME; conditions: liver microsomes; outline: as §1
# Cytochrome P450 2D6 = Cytochrome P450 2D6 (Homo sapiens, UniProt P10635); test: Inhibition of CYP2D6; assay type: ADME; outline: as §1
# [5] = Half life in mouse liver microsome; assay type: ADME; conditions: liver microsomes; outline: as §1
# Cytochrome P450 2C9 = Cytochrome P450 2C9 (Homo sapiens, UniProt P11712); test: Inhibition of CYP2C9; assay type: ADME; outline: as §1
# Cytochrome P450 2C19 = Cytochrome P450 2C19 (Homo sapiens, UniProt P33261); test: Inhibition of CYP2C19; assay type: ADME
# [6] = Ratio of drug level in whole brain to plasma of mouse at 30 mg/kg, po after 120 mins; assay type: ADME, organism-based; parameters: dose 30 mg/kg, route oral; conditions: read-out: BPR
# Outline: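 Male mice were dosed orally once with the HCl salt at 3, 10 and 30 mg/kg, with a 120 min pretreatment before the 5 min tail suspension test. There were 10–12 mice per group. Afterwards, whole brain (ng/g) and plasma (ng/mL) samples were taken from the tested animals to give the brain-to-plasma ratio.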
# [7] = Drug level in mouse plasma at 3 mg/kg, po after 120 mins; assay type: ADME, organism-based; parameters: dose 3 mg/kg, route oral; conditions: read-out: Drug uptake
# Outline: (§2)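 Male mice given the HCl salt orally at 3, 10 or 30 mg/kg. Plasma and whole brain were sampled from the tail suspension test animals after the 120 min pretreatment. Levels reported as ng/mL for plasma and ng/g for brain.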
# Mus musculus [8] = test: Antidepressant activity in mouse assessed as decrease in immobility at 10 mg/kg, po after 120 mins by tail suspension test; assay type: functional; conditions: 2 h
# Outline: (§3)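 Male mice (10–12 per group) dosed orally once, 120 min pretreatment, then suspended by the tail. Immobility recorded automatically for 5 min, scored blind, compared with a vehicle group. One-way ANOVA with post-hoc comparisons, p <0.05 taken as significant.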
# Mus musculus [9] = test: Neurotoxicity in mouse assessed as effect on locomotor activity at 3 to 30 mg/kg, po; assay type: toxicity, organism-based; parameters: dose 3-30 mg/kg, route oral; conditions: in vivo
# Outline: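 Mice pretreated orally with vehicle or compound, returned to the home cage, then placed individually in locomotor cages with infrared photocell beams. Horizontal and vertical activity monitored in 5 min intervals for up to 60 min; the first 5 min were assessed at 10 and 30 mg/kg. One-way ANOVA, p <0.05.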
# [10] = Drug level in mouse plasma at 10 mg/kg, po after 120 mins; assay type: ADME, organism-based; parameters: dose 10 mg/kg, route oral; conditions: read-out: Drug uptake; outline: as §2
# Brain = test: fCmax in mouse brain at 3 to 30 mg/kg, po after 120 mins; assay type: ADME, organism-based; parameters: dose 3-30 mg/kg, route oral; conditions: in vivo, 2 h
# Outline: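 Brain free level estimated from measured brain concentration in the tail suspension test animals, corrected by mouse plasma protein binding.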
# Mus musculus [11] = test: Antidepressant activity in po dosed mouse assessed as decrease in immobility after 120 mins by tail suspension test; assay type: functional, organism-based; outline: as §3
# [12] = Drug level in mouse whole brain at 30 mg/kg, po after 120 mins; assay type: ADME, organism-based; parameters: dose 30 mg/kg, route oral; conditions: in vivo, 2 h; outline: as §2
# [13] = Plasma protein binding in mouse at 3 to 30 mg/kg, po after 120 mins; assay type: ADME, organism-based; parameters: dose 3-30 mg/kg, route oral; conditions: read-out: PPB
# [14] = Drug level in mouse whole brain at 3 mg/kg, po after 120 mins; assay type: ADME, organism-based; parameters: dose 3 mg/kg, route oral; conditions: in vivo, 2 h; outline: as §2
# [15] = Drug level in mouse plasma at 30 mg/kg, po after 120 mins; assay type: ADME, organism-based; parameters: dose 30 mg/kg, route oral; conditions: read-out: Drug uptake; outline: as §2
# [16] = Drug level in mouse whole brain at 10 mg/kg, po after 120 mins; assay type: ADME, organism-based; parameters: dose 10 mg/kg, route oral; conditions: in vivo, 2 h; outline: as §2
# Mus musculus [17] = test: Antidepressant activity in mouse assessed as decrease in immobility at 30 mg/kg, po after 120 mins by tail suspension test; assay type: functional; conditions: 2 h; outline: as §3
# Mus musculus [18] = test: Antidepressant activity in mouse assessed as decrease in immobility at 100 mg/kg, po after 120 mins by tail suspension test; assay type: functional; conditions: 2 h; outline: as §3
# Sequence of Cytochrome P450 2C9 (P11712 whole entry): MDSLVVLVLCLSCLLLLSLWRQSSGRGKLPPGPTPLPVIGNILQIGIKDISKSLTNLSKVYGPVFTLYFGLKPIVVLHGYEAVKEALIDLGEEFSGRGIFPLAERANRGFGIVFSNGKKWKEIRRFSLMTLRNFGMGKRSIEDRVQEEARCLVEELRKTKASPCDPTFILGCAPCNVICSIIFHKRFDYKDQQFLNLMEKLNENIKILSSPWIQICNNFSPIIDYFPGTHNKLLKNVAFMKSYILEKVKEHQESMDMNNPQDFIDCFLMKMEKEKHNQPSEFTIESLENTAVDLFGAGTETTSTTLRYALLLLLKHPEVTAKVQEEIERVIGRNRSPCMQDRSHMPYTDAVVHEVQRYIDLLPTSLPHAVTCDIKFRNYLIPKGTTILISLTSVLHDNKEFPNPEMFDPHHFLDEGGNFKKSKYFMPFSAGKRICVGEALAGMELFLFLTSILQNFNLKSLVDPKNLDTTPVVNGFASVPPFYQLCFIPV
# Sequence of Sodium-dependent dopamine transporter (Q01959 whole entry): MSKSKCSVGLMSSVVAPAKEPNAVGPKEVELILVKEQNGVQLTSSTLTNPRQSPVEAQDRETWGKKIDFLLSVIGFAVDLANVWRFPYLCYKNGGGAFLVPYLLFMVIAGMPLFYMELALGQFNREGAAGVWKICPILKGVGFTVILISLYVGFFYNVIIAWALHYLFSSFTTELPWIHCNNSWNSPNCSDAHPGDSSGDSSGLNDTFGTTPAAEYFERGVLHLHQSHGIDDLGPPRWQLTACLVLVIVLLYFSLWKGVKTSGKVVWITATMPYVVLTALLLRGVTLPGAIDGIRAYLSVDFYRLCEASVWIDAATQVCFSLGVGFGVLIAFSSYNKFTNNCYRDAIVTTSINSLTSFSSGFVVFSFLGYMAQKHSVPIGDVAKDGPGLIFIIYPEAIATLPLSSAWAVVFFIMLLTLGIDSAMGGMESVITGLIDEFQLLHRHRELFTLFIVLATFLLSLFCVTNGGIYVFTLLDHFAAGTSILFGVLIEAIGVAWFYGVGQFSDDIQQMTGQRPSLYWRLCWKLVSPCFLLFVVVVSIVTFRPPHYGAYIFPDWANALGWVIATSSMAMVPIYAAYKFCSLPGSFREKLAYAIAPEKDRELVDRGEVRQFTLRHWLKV
# Sequence of Cytochrome P450 2D6 (P10635 whole entry): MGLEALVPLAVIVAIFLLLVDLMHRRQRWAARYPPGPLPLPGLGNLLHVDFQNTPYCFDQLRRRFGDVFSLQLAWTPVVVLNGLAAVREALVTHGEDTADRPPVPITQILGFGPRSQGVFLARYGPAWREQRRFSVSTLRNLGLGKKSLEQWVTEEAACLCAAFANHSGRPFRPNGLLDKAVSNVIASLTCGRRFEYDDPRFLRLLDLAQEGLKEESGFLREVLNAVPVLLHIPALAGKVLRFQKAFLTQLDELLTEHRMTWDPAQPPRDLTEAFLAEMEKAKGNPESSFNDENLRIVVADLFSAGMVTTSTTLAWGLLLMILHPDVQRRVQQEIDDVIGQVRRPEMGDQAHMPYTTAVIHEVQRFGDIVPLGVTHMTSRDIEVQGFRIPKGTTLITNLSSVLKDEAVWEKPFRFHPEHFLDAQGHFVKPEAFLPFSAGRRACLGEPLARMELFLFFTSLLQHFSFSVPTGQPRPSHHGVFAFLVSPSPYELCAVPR
# Sequence of Sodium-dependent noradrenaline transporter (P23975 whole entry): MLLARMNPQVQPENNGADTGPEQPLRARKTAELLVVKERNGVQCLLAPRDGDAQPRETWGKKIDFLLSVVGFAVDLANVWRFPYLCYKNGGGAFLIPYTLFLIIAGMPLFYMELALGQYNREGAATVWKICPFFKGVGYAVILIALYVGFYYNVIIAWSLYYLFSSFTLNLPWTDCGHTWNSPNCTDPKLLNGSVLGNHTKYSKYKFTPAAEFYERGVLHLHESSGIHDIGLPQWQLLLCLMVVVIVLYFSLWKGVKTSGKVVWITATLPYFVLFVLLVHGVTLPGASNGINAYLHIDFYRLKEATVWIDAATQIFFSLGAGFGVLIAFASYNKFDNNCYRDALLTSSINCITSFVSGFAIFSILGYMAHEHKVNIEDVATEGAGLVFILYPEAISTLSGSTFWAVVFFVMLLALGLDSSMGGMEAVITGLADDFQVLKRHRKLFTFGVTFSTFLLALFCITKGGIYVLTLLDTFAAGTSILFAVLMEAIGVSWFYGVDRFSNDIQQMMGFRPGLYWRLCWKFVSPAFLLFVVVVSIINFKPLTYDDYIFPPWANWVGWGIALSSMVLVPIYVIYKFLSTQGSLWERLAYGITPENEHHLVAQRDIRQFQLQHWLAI
# Sequence of Cytochrome P450 3A4 (P08684 whole entry): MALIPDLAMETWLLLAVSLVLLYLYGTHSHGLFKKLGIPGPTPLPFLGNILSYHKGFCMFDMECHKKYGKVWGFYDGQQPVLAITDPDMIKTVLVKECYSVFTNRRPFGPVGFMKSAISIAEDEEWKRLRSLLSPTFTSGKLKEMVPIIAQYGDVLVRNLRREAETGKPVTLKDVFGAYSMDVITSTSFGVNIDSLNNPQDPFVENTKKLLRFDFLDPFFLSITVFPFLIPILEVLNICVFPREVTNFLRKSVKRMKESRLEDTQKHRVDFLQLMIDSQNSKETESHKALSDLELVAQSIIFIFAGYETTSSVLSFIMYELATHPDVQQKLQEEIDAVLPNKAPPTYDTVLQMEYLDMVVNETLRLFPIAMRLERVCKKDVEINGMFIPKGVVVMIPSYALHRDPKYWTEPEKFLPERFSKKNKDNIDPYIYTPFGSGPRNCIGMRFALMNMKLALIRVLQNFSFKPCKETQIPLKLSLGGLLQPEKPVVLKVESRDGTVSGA
# Sequence of Cytochrome P450 2C19 (P33261 whole entry): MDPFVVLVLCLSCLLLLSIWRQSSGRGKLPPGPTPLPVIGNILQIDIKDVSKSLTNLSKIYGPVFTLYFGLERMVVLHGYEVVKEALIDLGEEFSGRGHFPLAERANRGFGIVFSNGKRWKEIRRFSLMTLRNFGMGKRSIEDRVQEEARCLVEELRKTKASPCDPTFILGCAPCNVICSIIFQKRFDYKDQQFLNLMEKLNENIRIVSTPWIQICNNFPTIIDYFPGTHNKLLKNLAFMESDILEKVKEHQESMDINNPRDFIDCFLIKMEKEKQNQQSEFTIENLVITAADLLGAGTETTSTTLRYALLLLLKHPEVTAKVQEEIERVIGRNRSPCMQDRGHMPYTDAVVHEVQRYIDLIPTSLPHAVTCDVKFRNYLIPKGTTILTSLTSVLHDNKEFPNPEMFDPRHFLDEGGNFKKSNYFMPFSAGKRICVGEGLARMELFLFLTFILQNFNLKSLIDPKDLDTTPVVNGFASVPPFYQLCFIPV
# Sequence of Voltage-gated inwardly rectifying potassium channel KCNH2 (Q12809 whole entry): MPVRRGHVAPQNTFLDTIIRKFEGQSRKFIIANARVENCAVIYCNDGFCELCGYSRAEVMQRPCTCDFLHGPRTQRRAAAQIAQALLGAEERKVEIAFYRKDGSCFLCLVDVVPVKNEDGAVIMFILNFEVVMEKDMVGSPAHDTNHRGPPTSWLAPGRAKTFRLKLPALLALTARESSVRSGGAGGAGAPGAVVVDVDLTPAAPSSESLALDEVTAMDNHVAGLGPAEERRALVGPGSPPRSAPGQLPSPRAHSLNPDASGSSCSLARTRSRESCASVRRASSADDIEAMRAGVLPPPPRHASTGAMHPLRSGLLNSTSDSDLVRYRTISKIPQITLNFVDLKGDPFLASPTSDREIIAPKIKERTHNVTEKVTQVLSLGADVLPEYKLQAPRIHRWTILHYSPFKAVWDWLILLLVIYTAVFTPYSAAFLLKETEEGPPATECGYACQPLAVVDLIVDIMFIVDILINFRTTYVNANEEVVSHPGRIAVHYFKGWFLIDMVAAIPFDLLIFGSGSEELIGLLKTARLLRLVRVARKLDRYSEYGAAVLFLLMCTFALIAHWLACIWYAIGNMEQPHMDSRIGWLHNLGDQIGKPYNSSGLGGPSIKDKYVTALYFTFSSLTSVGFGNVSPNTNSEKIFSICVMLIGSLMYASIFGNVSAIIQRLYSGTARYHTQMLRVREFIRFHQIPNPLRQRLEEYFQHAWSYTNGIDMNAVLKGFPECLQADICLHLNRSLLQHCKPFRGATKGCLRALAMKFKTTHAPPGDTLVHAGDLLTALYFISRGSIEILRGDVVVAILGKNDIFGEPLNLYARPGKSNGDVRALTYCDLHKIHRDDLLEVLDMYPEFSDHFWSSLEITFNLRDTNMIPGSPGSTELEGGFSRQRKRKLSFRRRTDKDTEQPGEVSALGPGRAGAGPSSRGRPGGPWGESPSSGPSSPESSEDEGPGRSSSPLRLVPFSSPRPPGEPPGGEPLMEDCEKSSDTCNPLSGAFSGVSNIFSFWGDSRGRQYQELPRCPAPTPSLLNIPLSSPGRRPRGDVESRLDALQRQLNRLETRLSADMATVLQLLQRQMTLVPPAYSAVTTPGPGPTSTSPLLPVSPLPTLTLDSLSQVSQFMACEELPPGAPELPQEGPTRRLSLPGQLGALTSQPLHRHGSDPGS
SMILES,IC50 [1],IC50 [2],IC50 (Cytochrome P450 3A4),half-life [4],IC50 (Cytochrome P450 2D6),half-life [5],IC50 (Cytochrome P450 2C9),IC50 (Cytochrome P450 2C19),further results
N[C@@H]1Cc2ccccc2[C@H](c2ccc(Cl)c(Cl)c2)C1,855 nM,894 nM,,,,,,,
N[C@H]1Cc2ccccc2[C@@H](c2ccc(Cl)c(Cl)c2)C1,174 nM,175 nM,,,,,,,
CN(C)[C@@H]1Cc2ccccc2[C@@H](c2ccc(Cl)c(Cl)c2)C1,174 nM,176 nM,,,,,,,
CNC[C@H]1Cc2ccccc2[C@H](c2ccc(Cl)c(Cl)c2)C1,,,20.1 µM,> 300 min,41 nM,> 300 min,> 25 µM,7.69 µM,IC50 [3]: 1610 nM
CNCCCN1c2ccccc2CCc2ccccc21 [DESIPRAMINE],,,,,,,,,Kp at 2 h [6]: 40
CN(C)C[C@@H]1Cc2ccccc2[C@H](c2ccc(Cl)c(Cl)c2)C1 (racemic),565 nM,332 nM,,,,,,,
CN[C@@H]1CCc2ccccc2[C@@H]1c1ccc(Cl)c(Cl)c1,112 nM,559 nM,,55 min,33 nM,55 min,7.6 µM,,
CNC[C@@H]1Cc2ccccc2[C@@H](c2ccc(Cl)c(Cl)c2)C1,126 nM,103 nM,> 25 µM,> 300 min,917 nM,93 min,> 25 µM,2.17 µM,
NCC[C@@H]1Cc2ccccc2[C@H](c2ccc(Cl)c(Cl)c2)C1,,32 nM,> 25 µM,> 300 min,265 nM,> 300 min,> 25 µM,3.76 µM,IC50 [3]: 13100 nM
CN[C@@H]1CCc2ccccc2[C@H]1c1ccc(Cl)c(Cl)c1,1640 nM,212 nM,,95 min,57 nM,20 min,> 10 µM,,
CN[C@H]1CCc2ccccc2[C@H]1c1ccc(Cl)c(Cl)c1,7260 nM,1620 nM,,55 min,495 nM,6 min,> 10 µM,,
CN[C@H]1Cc2ccccc2[C@@H](c2ccc(Cl)c(Cl)c2)C1,,,17.1 µM,> 300 min,2780 nM,> 300 min,> 25 µM,10.1 µM,IC50 [3]: 1600 nM; concentration at 2 h [7]: 96 ng/mL; inhibition in vivo at 10 mg/kg (Mus musculus [8]): 21%; Activity (Mus musculus [9]): Non-toxic; concentration at 2 h [10]: 164 ng/mL; fCmax (Brain): 440 nM; inhibition (Mus musculus [11]): Dose-dependent effect; Drug uptake [12]: 13571 ng; fraction unbound at 2 h [13]: 0.01; Drug uptake [14]: 2830 ng; concentration at 2 h [15]: 344 ng/mL; Drug uptake [16]: 6021 ng; inhibition in vivo at 30 mg/kg (Mus musculus [17]): 50%; inhibition in vivo at 100 mg/kg (Mus musculus [18]): 30%
